pIC50: −log10 of the molar value.
Columns and labels:
HCT-116 [1] = experiment: Induction of apoptosis in human HCT116 cells assessed as caspase-3/7 activation at antiproliferative IC50 after 24 hrs by Caspase-Glo assay relative to DMSO control; format: functional
Summary of the method: (§1)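 HCT116 at 5000 cells/well exposed 24 h. Caspase-Glo 3/7 reagent (DEVD-aminoluciferin substrate) 75 μL/well, 30 min room temperature for lysis and signal build-up; luminescence read. Activity expressed as fold of the reference treatment (DMSO vehicle or 5-FU); mean ± SEM, at least three experiments.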

HCT-116 [2] = experiment: Cell cycle arrest in human HCT116 cells assessed as accumulation at S phase at antiproliferative IC50 after 24 hrs by propidium iodide staining based flow cytometry (reference value: 38.8%); format: functional
HCT-116 [3] = experiment: Growth inhibition of human HCT116 cells after 72 hrs by MTS assay; format: functional, cell-based; settings: HCT-116, 72 h
Summary of the method: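 HCT116 grown in McCoy's 5A, 10% FBS, 37 °C, 5% CO2; 5000 cells/well; compound in DMSO added 24 h after plating, 72 h exposure. Viability by MTS/PMS reduction to formazan, absorbance 490 nm. IC50 with 95% CI by curve fit; at least three independent experiments.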

HCT-116 [4] = experiment: Cell cycle arrest in human HCT116 cells assessed as accumulation at G2/M phase at 2 times antiproliferative IC50 after 24 hrs by propidium iodide staining based flow cytometry (reference value: 30.2%); format: functional
HCT-116 [5] = experiment: Induction of apoptosis in human HCT116 cells assessed as apoptotic nuclei at 2 times antiproliferative IC50 after 24 hrs by Hoechst 33258 staining based fluorescence microscopic method (reference value: <2%); format: functional
Summary of the method: (§2)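 HCT116 seeded 150 000 cells per 35 mm dish; treated 24 h, fixed in 4% paraformaldehyde in PBS pH 7.4, 10 min 25 °C, stained Hoechst 33258 5 μg/mL, 5 min. Fluorescence microscopy; condensed or fragmented chromatin scored apoptotic; three random fields of about 100 nuclei per sample; percent apoptotic nuclei, mean ± SEM, ≥3 experiments.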

HepG2 = experiment: Growth inhibition of human HepG2 cells after 72 hrs by MTS assay; format: functional, cell-based; settings: HepG2, 72 h
Summary of the method: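 HepG2 grown in DMEM with 10% FBS and 1% nonessential amino acids; 5000 cells/well; medium replaced with DMSO-dissolved compound 24 h post-seeding, 72 h exposure. MTS formazan absorbance read at 490 nm. IC50 derived with 95% CI; at least three independent experiments.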

HCT-116 [6] = experiment: Cell cycle arrest in human HCT116 cells assessed as accumulation at S phase at 2 times antiproliferative IC50 after 24 hrs by propidium iodide staining based flow cytometry (reference value: 38.8%); format: functional
HCT-116 [7] = experiment: Cell cycle arrest in human HCT116 cells assessed as accumulation at G1 phase at 2 times antiproliferative IC50 after 24 hrs by propidium iodide staining based flow cytometry (reference value: 31%); format: functional
HCT-116 [8] = experiment: Cytotoxicity against human HCT116 cells assessed as cell death at antiproliferative IC50 after 72 hrs by LDH release assay relative to control; format: functional
Summary of the method: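 HCT116 cells grown in McCoy's 5A with 10% FBS at 37 °C, 5% CO2, and treated 24 h after plating for 72 h with compound or DMSO vehicle. Supernatants were spun at 250g for 2 min, and attached cells were lysed. LDH reagent was added for 15 min at room temperature in the dark, and absorbance was read at 490/620 nm. Release = supernatant/(supernatant + lysate) LDH, fold over DMSO; mean ± SEM, ≥3 experiments.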

HCT-116 [9] = experiment: Cell cycle arrest in human HCT116 cells assessed as accumulation at G1 phase at antiproliferative IC50 after 24 hrs by propidium iodide staining based flow cytometry (reference value: 31%); format: functional
HCT-116 [10] = experiment: Induction of apoptosis in human HCT116 cells assessed as caspase-3/7 activation at antiproliferative IC50 after 24 hrs by Caspase-Glo assay relative to 5-fluorouracil; format: functional; summary of the method: as §1
HCT-116 [11] = experiment: Cell cycle arrest in human HCT116 cells assessed as accumulation at G2/M phase at antiproliferative IC50 after 24 hrs by propidium iodide staining based flow cytometry (reference value: 30.2%); format: functional
HCT-116 [12] = experiment: Induction of apoptosis in human HCT116 cells assessed as apoptotic nuclei at antiproliferative IC50 after 24 hrs by Hoechst 33258 staining based fluorescence microscopic method (reference value: <2%); format: functional; summary of the method: as §2

SMILES | fold change (FC) (HCT-116 [1]) | Activity (HCT-116 [2]) [%] | pIC50 (HCT-116 [3]) | Activity (HCT-116 [4]) | Activity (HCT-116 [5]) [%] | pIC50 (HepG2) | Activity (HCT-116 [6]) [%] | Activity (HCT-116 [7]) | fold change (FC) (HCT-116 [8]) | Activity (HCT-116 [9]) | fold change (FC) (HCT-116 [10]) | Activity (HCT-116 [11]) | Activity (HCT-116 [12]) [%]
CC[C@H]1CN(C)[C@H]2Cc3c([nH]c4ccccc34)[C@H](c3c(OC)ccc4c5c([nH]c34)C3(C(=O)OC)C[C@@H]4C[C@H]([C@H](C)O)[C@@H]3N(CC5)C4)C[C@@H]1C2C(=O)OC (stereo partly drawn) | 1.6 - 5.2 | 39.3 | 5.08 | 15.7% | 13 | < 5.00 | 19.3 | 55 - 65% | 2.5 - 2.8 | 42.3 - 49% | 1.5 - 3.7 | 18.5% | 11
O=c1[nH]cc(F)c(=O)[nH]1 [FLUOROURACIL] | – | 78.7 | 5.60 | 4.48% | – | < 5.00 | 55.7 | 39.8% | 2.2 - 2.5 | 21.3% | – | 0% | –
CC[C@H]1CN(C)[C@H]2Cc3c([nH]c4ccccc34)[C@H](c3c(OC)ccc4c5c([nH]c34)C3(C(=O)OC)CC4C[C@H](CC)[C@@H]3N(CC5)C4=O)C[C@@H]1C2C(=O)OC (stereo partly drawn) | 1.6 - 5.2 | 36.5 | < 5.00 | 16.9% | 25 | < 5.00 | 15.9 | 62 - 67.2% | 2.5 - 2.8 | 41.7 - 46% | 1.5 - 3.7 | 21.8% | 16
CC[C@@H]1CN(C)[C@H]2Cc3c([nH]c4ccccc34)[C@H](c3c(OC)ccc4c5c([nH]c34)C3(C(=O)OC)C[C@@H]4C[C@H](CC)[C@@H]3N(CC5)C4)C[C@@H]1C2C(=O)OC (stereo partly drawn) | – | – | < 5.00 | – | – | < 5.00 | – | – | – | – | – | – | –
CC[C@H]1CN(C)[C@H]2Cc3c([nH]c4ccccc34)[C@H](c3cc4c5c([nH]c4cc3OC)C3(C(=O)OC)CC4C[C@H](CC)[C@@H]3N(CC5)C4=O)C[C@@H]1C2C(=O)OC (stereo partly drawn) | 1.6 - 5.2 | 39.4 | 5.06 | 44 - 50.5% | 37 | < 5.00 | 17.5 | 32% | 2.5 - 2.8 | 34.4% | 1.5 - 3.7 | 26.2 - 32% | 16
CC[C@H]1CN(C)[C@H]2Cc3c([nH]c4ccccc34)[C@H](c3cc4c5c([nH]c4cc3OC)C3(C(=O)OC)C[C@@H]4C[C@H](CC)[C@@H]3N(CC5)C4)C[C@@H]1C2C(=O)OC (stereo partly drawn) | 1.6 - 5.2 | 21.9 | 5.07 | 43.8 - 47% | 40 | < 5.00 | 28.5 | 27.7% | 2.5 - 2.8 | 2.39% | 1.5 - 3.7 | 75.7 - 77% | 31

Reference: ChEMBL document CHEMBL4041486, “Vobasinyl-Iboga Alkaloids from Tabernaemontana elegans: Cell Cycle Arrest and Apoptosis-Inducing Activity in HCT116 Colon Cancer Cells” (J Nat Prod, 2016)
